A selection: hits, their analogues and other compounds. The true share with any hit is near 0.74%.
Tn6 DDE FP: inhibitors of Tn6 peptide binding to human fibrin DD(E); Fibrin DD(E) TRITC-Tn6 fluorescence polarization displacement; 370,000 tested, 0.21% active; AID 720509; inhibition, % at 8.3 µM;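 active = inhibition above a per-campaign cutoff: mean of compounds within control limits plus 3 SD, cut at about 15% in these data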;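 also: 0% = median of all compound wells on the plate and 100% = blocking peptide control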
ARFGAP1 inh: inhibitors of rat ARFGAP1 | Arfgap1-stimulated ARF1 GTP hydrolysis, GDP FP detection | inhibition, % at 16.5 µM | 360,000 tested, 0.26% active | Q62848;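 active = inhibition above a per-plate limit, mean inhibition of low control wells plus 3 SD, cut at about 25% in these data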;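 also: 0% = DMSO wells with enzyme and 100% = wells lacking Arfgap1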
Target sequence (Q62848 1-136 limits assumed): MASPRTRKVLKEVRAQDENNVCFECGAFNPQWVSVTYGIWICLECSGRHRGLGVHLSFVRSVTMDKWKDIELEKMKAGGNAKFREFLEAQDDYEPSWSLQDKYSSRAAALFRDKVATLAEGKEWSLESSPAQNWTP
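Assay system: purified rat His6-Arfgap1 residues 1-136 (GAP domain); Reagent: human Δ17 ARF1 bound to GTP; Dosing: 16.5 µM single point, 1.26% DMSO; Times: GTP hydrolysis reaction 2 h at 25 °C; Signal: FP, GDP Alexa 633 tracer displaced from anti-GDP antibody, 620/688 nm; Measure: % inhibition from polarization.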
Tn7 DDE FP: DD(E)-Tn7 binding inhibition, primary FP screen | AID 720508 | FP displacement of FITC-Tn7 peptide from fibrin DD(E); 0% = median of compound wells per plate | 370,000 tested, 0.13% active | inhibition, % at 8.3 µM;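 active = inhibition above the mean of compounds falling within the control limits plus 3 SD of them, cut at about 14% in these data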;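 also: 0% = plate median of compound wells and 100% = 10 µM Aha-Tn7 peptide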
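Assay system: human fibrin DD(E) protein / Input: 2 µM fibrin DD(E) / Benchmarks: high control of 10 µM Aha-Tn7 peptide / Measured by: fluorescence polarization of the labelled Tn7 tracer / Medium: Tris buffer with calcium and detergent, pH 7.8 / Timing: 10 min compound pre-incubation, 3 h probe incubation at room temperature / Repeats: one replicate per compound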
ASAP1 GAP inh: ASAP1 ArfGAP inhibition. Q9ULH1. ASAP1-stimulated ARF1 GTP hydrolysis, GDP FP detection. inhibition, % at 16.5 µM. 360,000 tested, 0.19% active. AID 624377; in the data active = inhibition above about 25%;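 also: 0% = vehicle with enzyme and substrate and 100% = no enzyme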
Target sequence (Q9ULH1 325-724 limits assumed): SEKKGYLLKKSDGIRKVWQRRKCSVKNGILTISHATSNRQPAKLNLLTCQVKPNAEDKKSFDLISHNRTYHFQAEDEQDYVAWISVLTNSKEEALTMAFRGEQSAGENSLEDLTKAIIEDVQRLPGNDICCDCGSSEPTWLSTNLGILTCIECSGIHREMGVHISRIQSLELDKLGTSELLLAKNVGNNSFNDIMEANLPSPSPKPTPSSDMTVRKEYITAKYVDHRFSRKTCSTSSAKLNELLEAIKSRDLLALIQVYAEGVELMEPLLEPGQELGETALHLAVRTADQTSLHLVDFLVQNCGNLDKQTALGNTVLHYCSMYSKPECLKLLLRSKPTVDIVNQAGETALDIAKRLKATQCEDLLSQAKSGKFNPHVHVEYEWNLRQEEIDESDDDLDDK
ARFGAP1 confirm: rat ARFGAP1 inhibition, confirmed; AID 651608; inhibition, % at 16.5 µM; ARFGAP1-stimulated ARF1 GTP hydrolysis, GDP tracer FP; shares compounds with ARFGAP1 inh; 890 tested, 30% active;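 active = average inhibition over triplicates above the hit cutoff set in the earlier primary screen, cut at about 25% in these data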;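 also: 0% = Arfgap1 plus ARF1-GTP with DMSO and 100% = wells lacking Arfgap1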
An asterisk follows results filed as active; nt = no result given.

SMILES	Tn6 DDE FP	ARFGAP1 inh	Tn7 DDE FP	ASAP1 GAP inh	ARFGAP1 confirm
O=C(O)CCNc1ccc(NCCC(=O)O)c2c1C(=O)c1ccccc1C2=O	12	19	7	19	nt
Cc1c(O)ccc2c(O)c(NC(=O)c3ccc4c(c3)CCC(C)(C)O4)c(=O)oc12	-5	40*	4	2	1
COC(=O)[C@]12C[C@H](CC(=O)NCc3cccc4ccccc34)C(=O)N(Cc3ccc4c(c3)OCO4)C1=C[C@H](COCc1ccccc1)O[C@@H]2C	-7	3	-3	3	nt
COC(=O)C1=C(C)N(Cc2ccccc2C(F)(F)F)C(=NCc2ccc(C(F)(F)F)cc2)NC1c1cccc(Cl)c1 (centres undefined)	1	10	3	-2	nt
C=CCNC(=S)N1C[C@H]2CON(C)[C@H]2C[C@H]1c1ccccc1Br	5	-5	-8	2	nt
Clc1ccc(SCc2cc(N3CCOCC3)nc(-c3ccccn3)n2)cc1	-3	-12	6	-10	nt
O=C1CSC(c2cccs2)N1c1nncs1 (centres undefined)	3	4	0	-16	nt
CCOc1ccc(-n2c(SCC(=O)Nc3cccc4ccccc34)nnc2-c2ccco2)cc1	-2	nt	0	nt	nt
Cn1c(/C(C#N)=C/c2ccc(O)cc2)nc2ccccc21	3	25*	-2	9	3
Cc1ccc(NC(=O)CCC(=O)NNC(=O)COc2ccc([N+](=O)[O-])cc2)cc1C	-9	-9	3	-14	nt
COC(=O)C1=C(C)N(Cc2cccc(C(F)(F)F)c2)C(=NCc2ccccc2C(F)(F)F)NC1c1cccc(F)c1 (centres undefined)	1	27*	-10	-2	13
COc1cc(C(=O)NCC(=O)N/N=C/c2cccc(OC(=O)c3ccco3)c2)cc(OC)c1OC	3	10	0	1	nt
O=c1c2[nH]cnc2n(-c2cccc(F)c2)c(=O)n1Cc1ccccc1	-3	25*	10	1	3
COc1ccc(NC(=O)c2cc(-c3ccccc3O)n[nH]2)cc1Cl	-9	27*	-8	7	7
O=C(NCc1ccccc1C(F)(F)F)C1CC(c2ccc(C(F)(F)F)cc2)=NO1 (centres undefined)	-4	28*	3	-4	7
CC(Nc1nc(N2CCNCC2)nc2ccccc12)c1ccccc1 (centres undefined)	-1	26*	0	-10	8
O=C(N/N=C/C(Cl)=C/c1ccccc1)c1ccc2c(c1)OCO2	-4	29*	0	23	36*
COc1ccc(Cl)c(-c2cc(C(=O)Nc3ccccc3)[nH]n2)c1	-12	25*	-1	14	11
O=C(O)C1=C[C@@H](O)[C@@H](O)[C@H](O)C1	-3	36*	-1	2	-2
O=C(O)c1ccc(NC2=C/C(=N/S(=O)(=O)c3cccs3)c3ccccc3C2=O)cc1	-5	-10	5	11	nt
C=CCCC1CN(Cc2ccc(OC)cc2)S(=O)(=O)c2c(cccc2Sc2ccc(OC)c(OC)c2)O1 (centres undefined)	-5	14	0	2	nt
CCOc1cc2c(C#N)c(N3CCCC3)nc(N)c2c(N)n1	2	1	-1	10	nt
Oc1nc(Nc2cccc(Cl)c2)sc1/C=C1\C=Nc2ccccc21	-23	25*	-8	19	21
O=C(Oc1cccnc1)c1ccccc1[N+](=O)[O-]	9	25*	6	-14	6
CC1(C)OC(C)(C)C(=N/O)/C1=N\N	-2	18	-9	7	nt
SMILES	Tn6 DDE FP	ARFGAP1 inh	Tn7 DDE FP	ASAP1 GAP inh	ARFGAP1 confirm
O=[N+]([O-])c1cc(C(F)(F)F)cc([N+](=O)[O-])c1Sc1n[nH]c(C(F)(F)F)n1	2	29*	1	13	-11
Cc1ccc(-n2nnnc2SCC(=O)NNC(=O)c2ccco2)cc1C	4	14	2	-2	nt
COC(=O)[C@H]1[C@H]2C[C@@H]3c4[nH]c5cc(OC)ccc5c4CCN3C[C@H]2C[C@@H](OC(=O)c2cc(OC)c(OC)c(OC)c2)[C@@H]1OC	1	28*	0	6	3
O=c1cc(CN2CCCC2)c2ccccc2o1	1	2	8	-6	nt
Cc1cccc(OCC(=O)OC2CCN(C)CC2)c1	-2	26*	-8	-4	0
Cc1nc(CSc2ccc(Cl)cc2)cc(N2CC(C)OC(C)C2)n1 (centres undefined)	-1	25*	-5	-10	5
C[C@@H]1CN([C@H](C)CO)C(=O)c2cc(NC(=O)Nc3ccc(F)cc3)ccc2O[C@@H](C)CCCCO[C@@H]1CN(C)C(=O)CCCN(C)C	-1	-3	-1	3	nt
Oc1ccc(NC(=S)N=Nc2c(O)[nH]c3ccc(Br)cc23)cc1	-6	29*	8	7	24
Cc1ccc(-n2c(SCc3c(Cl)cccc3Cl)nnc2-c2ccco2)cc1	-5	nt	5	nt	nt
OCC1(Cc2cccc(F)c2)CCN(Cc2ccc3cccc(F)c3n2)CC1	0	25*	-1	3	2
CC(=O)c1ccc(NC(=O)COC(=O)c2c3c(nc4ccccc24)/C(=C\c2cccs2)CCC3)cc1	-10	32*	-2	23	20
COC(=O)c1cc2c(c3c4ccccc4n(S(=O)(=O)c4ccc(OC)cc4)c13)C(=O)N(Cc1ccccc1OC)C2	-4	23	2	12	nt
Cc1sc2ncnc(SCC(=O)Nc3cccc(S(N)(=O)=O)c3)c2c1C	-3	27*	-9	-1	2
CCOc1cc(/C=N/n2c(C)nnc2C)ccc1O	4	28*	-1	5	7
CCOC(=O)C1CSCCS(=O)(=O)N1Cc1ccccc1F (centres undefined)	3	-10	1	-3	nt
O=C(CSc1ncn[nH]1)NCc1ccccc1Cl	-2	25*	-11	-3	-2
CC(=O)NS(=O)(=O)c1ccc(NC(=O)/C=C/c2cn(-c3ccccc3)nc2-c2ccccc2)cc1	-3	16	5	-8	nt
COc1ccc(-c2nc3ccccc3c(=O)n2Cc2ccccc2)cc1COc1ccc(NC(C)=O)cc1	-1	nt	6	nt	nt
COc1ccc(/C=C2\SC(N)=NC2=O)cc1Br	-1	5	-2	14	nt
COCC(C)n1c(C)cc(C(=O)CN2c3cccc4cccc(c34)S2(=O)=O)c1C (centres undefined)	1	29*	-2	9	26*
C[C@H](CO)N1C[C@H](C)[C@@H](CN(C)C(=O)C2CC2)OCc2cn(nn2)CCCC1=O	0	13	2	4	nt
Cc1ccc(-n2cc(-c3ccccc3)c3c(=O)[nH]cnc32)cc1	-1	-8	1	-5	nt
O=C1NC(c2ccccc2)=C(c2nc3ccccc3s2)C(c2ccc(F)cc2)N1 (centres undefined)	-2	32*	-8	11	2
COc1ccc(-n2nc(C(=O)NCC(=O)Nc3cccc(Cl)c3)c3ccccc3c2=O)cc1OC	0	28*	3	6	25*
O=C(N/N=C/c1ccc([N+](=O)[O-])o1)c1cc2ccccc2o1	3	-5	0	5	nt

Source: PubChem (The Scripps Research Institute Molecular Screening Center)
